Positions of bridges follow the written chain, without caps; N, C: chain ends. Non-standard residues stand in square brackets, D forms with d. Residues, ends and D or L forms follow the SMILES beside them. *: point of attachment. hCys = N[C@@H](CCS)C(=O)O; Acm = CC(=O)NC*
System: not listed separately
Experiment: Vasorelaxant activity in norepinephrine-contracted rabbit aortic rings, compared to AP(103-126)
Assay type: functional, Oryctolagus cuniculus, Aorta

Compound	Relative potency
CC[C@H](C)[C@@H]1NC(=O)[C@H](CCCN=C(N)N)NC(=O)[C@H](CC(=O)O)NC(=O)[C@H]([C@@H](C)CC)NC(=O)[C@H](CCCN=C(N)N)NC(=O)[C@@H]2CCSSC[C@H](NC(=O)[C@H](CCC(N)=O)NC(=O)[C@H](C)NC(=O)CNC1=O)C(=O)NCC(=O)N[C@@H](CC(C)C)C(=O)NCC(=O)N[C@H](C(=O)N[C@@H](CC(N)=O)C(=O)N[C@@H](CO)C(=O)N[C@@H](Cc1ccccc1)C(=O)N[C@@H](CCCN=C(N)N)C(N)=O)CSSC[C@H](NC(=O)[C@H](CO)NC(=O)[C@@H](N)CO)C(=O)N[C@@H](Cc1ccccc1)C(=O)NCC(=O)N2 (H-SSCFG[hCys]RIDRIGAQCGLGCNSFR-NH2; disulfide 3-19, 6-15)	0.049
CC[C@H](C)[C@@H]1NC(=O)[C@H](CCCN=C(N)N)NC(=O)[C@H](CC(=O)O)NC(=O)[C@H]([C@@H](C)CC)NC(=O)[C@H](CCCN=C(N)N)NC(=O)[C@H](CSCNC(C)=O)NC(=O)CNC(=O)[C@H](Cc2ccccc2)NC(=O)[C@@H](NC(=O)[C@H](CO)NC(=O)[C@@H](N)CO)CSSC[C@@H](C(=O)NCC(=O)N[C@@H](CC(C)C)C(=O)NCC(=O)N[C@@H](CSCNC(C)=O)C(=O)N[C@@H](CC(N)=O)C(=O)N[C@@H](CO)C(=O)N[C@@H](Cc2ccccc2)C(=O)N[C@@H](CCCN=C(N)N)C(N)=O)NC(=O)[C@H](CCC(N)=O)NC(=O)[C@H](C)NC(=O)CNC1=O	0.042
CC[C@H](C)[C@@H]1NC(=O)[C@H](CCCN=C(N)N)NC(=O)[C@H](CC(=O)O)NC(=O)[C@H]([C@@H](C)CC)NC(=O)[C@H](CCCN=C(N)N)NC(=O)[C@H]2CSSC[C@@H](NC(=O)[C@H](CCC(N)=O)NC(=O)[C@H](C)NC(=O)CNC1=O)C(=O)NCC(=O)N[C@@H](CC(C)C)C(=O)NCC(=O)N[C@H](C(=O)N[C@@H](CC(N)=O)C(=O)N[C@@H](CO)C(=O)N[C@@H](Cc1ccccc1)C(=O)N[C@@H](CCCN=C(N)N)C(N)=O)CSSC[C@H](NC(=O)[C@H](CO)NC(=O)[C@@H](N)CO)C(=O)N[C@@H](Cc1ccccc1)C(=O)NCC(=O)N2	0.0073
CC[C@H](C)[C@@H]1NC(=O)[C@H](CCCN=C(N)N)NC(=O)[C@H](CC(=O)O)NC(=O)[C@H]([C@@H](C)CC)NC(=O)[C@H](CCCN=C(N)N)NC(=O)CNC(=O)CNC(=O)[C@H](Cc2ccccc2)NC(=O)[C@@H](NC(=O)[C@H](CO)NC(=O)[C@@H](N)CO)CSSC[C@@H](C(=O)N[C@@H](CC(N)=O)C(=O)N[C@@H](CO)C(=O)N[C@@H](Cc2ccccc2)C(=O)N[C@@H](CCCN=C(N)N)C(N)=O)NC(=O)CNC(=O)[C@H](CC(C)C)NC(=O)CNC(=O)[C@H](CSCNC(C)=O)NC(=O)[C@H](CCC(N)=O)NC(=O)[C@H](C)NC(=O)CNC1=O	0.21
CC[C@H](C)[C@H](NC(=O)[C@H](CC/N=C(/N)NO)NC(=O)[C@H](CC(=O)O)NC(=O)[C@@H](NC(=O)[C@H](CCN=C(N)N)NC(=O)[C@H](CSCNC(C)=O)NC(=O)CNC(=O)[C@H](Cc1ccccc1)NC(=O)[C@H](CSCNC(C)=O)NC(=O)[C@H](CO)NC(=O)[C@@H](N)CO)[C@@H](C)CC)C(=O)NCC(=O)N[C@@H](C)C(=O)N[C@@H](CCC(N)=O)C(=O)C1SSC[C@@H](C(=O)N[C@@H](CC(N)=O)C(=O)CN[C@@H](CO)C(=O)N[C@@H](Cc2ccccc2)C(=O)N[C@@H](CCCN=C(N)N)C(N)=O)NC(=O)CNC(=O)[C@H](CC(C)C)NC(=O)CNC(=O)[C@H]1N (stereo in doubt; 9a)	0.028
CC[C@H](C)[C@@H]1NC(=O)[C@H](CCCN=C(N)N)NC(=O)[C@H](CC(=O)O)NC(=O)[C@H]([C@@H](C)CC)NC(=O)[C@H](CCCN=C(N)N)NC(=O)[C@H](CSCNC(C)=O)NC(=O)CNC(=O)[C@H](Cc2ccccc2)NC(=O)[C@@H](NC(=O)[C@H](CO)NC(=O)[C@@H](N)CO)CSSC[C@@H](C(=O)N[C@@H](CC(N)=O)C(=O)N[C@@H](CO)C(=O)N[C@@H](Cc2ccccc2)C(=O)N[C@@H](CCCN=C(N)N)C(N)=O)NC(=O)CNC(=O)[C@H](CC(C)C)NC(=O)CNC(=O)[C@H](CO)NC(=O)[C@H](CCC(N)=O)NC(=O)[C@H](C)NC(=O)CNC1=O	1.03
CC[C@H](C)[C@@H]1NC(=O)[C@H](CCCN=C(N)N)NC(=O)[C@H](CC(=O)O)NC(=O)[C@H]([C@@H](C)CC)NC(=O)[C@H](CCCN=C(N)N)NC(=O)[C@@H](CSCNC(C)=O)NC(=O)CNC(=O)[C@H](Cc2ccccc2)NC(=O)[C@@H](NC(=O)[C@H](CO)NC(=O)[C@@H](N)CO)CSSC[C@@H](C(=O)N[C@@H](CC(N)=O)C(=O)N[C@@H](CO)C(=O)N[C@@H](Cc2ccccc2)C(=O)N[C@@H](CCCN=C(N)N)C(N)=O)NC(=O)CNC(=O)[C@H](CC(C)C)NC(=O)CNC(=O)[C@@H](CSCNC(C)=O)NC(=O)[C@H](CCC(N)=O)NC(=O)[C@H](C)NC(=O)CNC1=O	0.044
CC[C@H](C)[C@H](NC(=O)[C@H](CC/N=C(/N)NO)NC(=O)[C@H](CC(=O)O)NC(=O)[C@@H](NC(=O)[C@H](CCN=C(N)N)NC(=O)[C@H](CSCNC(C)=O)NC(=O)CNC(=O)[C@H](Cc1ccccc1)NC(=O)[C@H](CSCNC(C)=O)NC(=O)[C@H](CO)NC(=O)[C@@H](N)CO)[C@@H](C)CC)C(=O)NCC(=O)N[C@@H](C)C(=O)N[C@@H](CCC(N)=O)C(=O)C1SSC[C@@H](C(=O)N[C@@H](CC(N)=O)C(=O)CN[C@@H](CO)C(=O)N[C@@H](Cc2ccccc2)C(=O)N[C@@H](CCCN=C(N)N)C(N)=O)NC(=O)CNC(=O)[C@H](CC(C)C)NC(=O)CNC(=O)[C@H]1N (stereo in doubt; 9b)	0.013
CC[C@H](C)[C@@H]1NC(=O)[C@H](CCCN=C(N)N)NC(=O)[C@H](CC(=O)O)NC(=O)[C@H]([C@@H](C)CC)NC(=O)[C@H](CCCN=C(N)N)NC(=O)[C@H](CCSCNC(C)=O)NC(=O)CNC(=O)[C@H](Cc2ccccc2)NC(=O)[C@@H](NC(=O)[C@H](CO)NC(=O)[C@@H](N)CO)CSSC[C@@H](C(=O)N[C@@H](CC(N)=O)C(=O)N[C@@H](CO)C(=O)N[C@@H](Cc2ccccc2)C(=O)N[C@@H](CCCN=C(N)N)C(N)=O)NC(=O)CNC(=O)[C@H](CC(C)C)NC(=O)CNC(=O)[C@H](CCSCNC(C)=O)NC(=O)[C@H](CCC(N)=O)NC(=O)[C@H](C)NC(=O)CNC1=O	0.068
CC[C@H](C)[C@@H]1NC(=O)[C@H](CCCN=C(N)N)NC(=O)[C@H](CC(=O)O)NC(=O)[C@H]([C@@H](C)CC)NC(=O)[C@H](CCCN=C(N)N)NC(=O)[C@@H](NC(=O)CNC(=O)[C@H](Cc2ccccc2)NC(=O)[C@H](CSCNC(C)=O)NC(=O)[C@H](CO)NC(=O)[C@@H](N)CO)CSSC[C@@H](C(=O)N[C@@H](CC(N)=O)C(=O)N[C@@H](CO)C(=O)N[C@@H](Cc2ccccc2)C(=O)N[C@@H](CCCN=C(N)N)C(N)=O)NC(=O)CNC(=O)[C@H](CC(C)C)NC(=O)CNC(=O)[C@H](CSCNC(C)=O)NC(=O)[C@H](CCC(N)=O)NC(=O)[C@H](C)NC(=O)CNC1=O (H-SSC(Acm)FGCRIDRIGAQC(Acm)GLGCNSFR-NH2; disulfide 6-19)	0.0022
CC[C@H](C)[C@@H]1NC(=O)[C@H](CCCN=C(N)N)NC(=O)[C@H](CC(=O)O)NC(=O)[C@H]([C@@H](C)CC)NC(=O)[C@H](CCCN=C(N)N)NC(=O)[C@H](CCSCNC(C)=O)NC(=O)CNC(=O)[C@H](Cc2ccccc2)NC(=O)[C@@H](NC(=O)[C@H](CO)NC(=O)[C@@H](N)CO)CSSC[C@@H](C(=O)N[C@@H](CC(N)=O)C(=O)N[C@@H](CO)C(=O)N[C@@H](Cc2ccccc2)C(=O)N[C@@H](CCCN=C(N)N)C(N)=O)NC(=O)CNC(=O)[C@H](CC(C)C)NC(=O)CNC(=O)[C@H](CSCNC(C)=O)NC(=O)[C@H](CCC(N)=O)NC(=O)[C@H](C)NC(=O)CNC1=O	0.24
CC[C@H](C)[C@@H]1NC(=O)[C@H](CCCN=C(N)N)NC(=O)[C@H](CC(=O)O)NC(=O)[C@H]([C@@H](C)CC)NC(=O)[C@H](CCCN=C(N)N)NC(=O)[C@H](CSCNC(C)=O)NC(=O)CNC(=O)[C@H](Cc2ccccc2)NC(=O)[C@@H](NC(=O)[C@H](CO)NC(=O)[C@@H](N)CO)CSSC[C@@H](C(=O)N[C@@H](CC(N)=O)C(=O)N[C@@H](CO)C(=O)N[C@@H](Cc2ccccc2)C(=O)N[C@@H](CCCN=C(N)N)C(N)=O)NC(=O)CNC(=O)[C@H](CC(C)C)NC(=O)CNC(=O)[C@H](CSCNC(C)=O)NC(=O)[C@H](CCC(N)=O)NC(=O)[C@H](C)NC(=O)CNC1=O	0.43
CC[C@H](C)[C@@H]1NC(=O)[C@H](CCCN=C(N)N)NC(=O)[C@H](CC(=O)O)NC(=O)[C@H]([C@@H](C)CC)NC(=O)[C@H](CCCN=C(N)N)NC(=O)CNC(=O)CNC(=O)[C@H](Cc2ccccc2)NC(=O)[C@@H](NC(=O)[C@H](CO)NC(=O)[C@@H](N)CO)CSSC[C@@H](C(=O)N[C@@H](CC(N)=O)C(=O)N[C@@H](CO)C(=O)N[C@@H](Cc2ccccc2)C(=O)N[C@@H](CCCN=C(N)N)C(N)=O)NC(=O)CNC(=O)[C@H](CC(C)C)NC(=O)CNC(=O)[C@H](CO)NC(=O)[C@H](CCC(N)=O)NC(=O)[C@H](C)NC(=O)CNC1=O	1.7

System: Atrial natriuretic peptide receptor 3 (Oryctolagus cuniculus)
Experiment: Relative binding potency towards non-vasorelaxant binding site compared to AP(103-126)

Compound	Relative potency
CC[C@H](C)[C@@H]1NC(=O)[C@H](CCCN=C(N)N)NC(=O)[C@H](CC(=O)O)NC(=O)[C@H]([C@@H](C)CC)NC(=O)[C@H](CCCN=C(N)N)NC(=O)[C@@H](CCSCNC(C)=O)NC(=O)CNC(=O)[C@H](Cc2ccccc2)NC(=O)[C@H](NC(=O)[C@H](CO)NC(=O)[C@@H](N)CO)CSSC[C@H](C(=O)N[C@@H](CC(N)=O)C(=O)N[C@@H](CO)C(=O)N[C@@H](Cc2ccccc2)C(=O)N[C@@H](CCCN=C(N)N)C(N)=O)NC(=O)CNC(=O)[C@H](CC(C)C)NC(=O)CNC(=O)[C@H](CSCNC(C)=O)NC(=O)[C@H](CCC(N)=O)NC(=O)[C@H](C)NC(=O)CNC1=O	0.15
CC[C@H](C)[C@H]1NC(=O)[C@H](CCCN=C(N)N)NC(=O)[C@H](CC(=O)O)NC(=O)[C@@H]([C@@H](C)CC)NC(=O)[C@H](CCCN=C(N)N)NC(=O)CNC(=O)CNC(=O)[C@@H](Cc2ccccc2)NC(=O)[C@H](NC(=O)[C@H](CO)NC(=O)[C@@H](N)CO)CSSC[C@H](C(=O)N[C@@H](CC(N)=O)C(=O)N[C@@H](CO)C(=O)N[C@@H](Cc2ccccc2)C(=O)N[C@@H](CCCN=C(N)N)C(N)=O)NC(=O)CNC(=O)[C@@H](CC(C)C)NC(=O)CNC(=O)[C@@H](CO)NC(=O)[C@H](CCC(N)=O)NC(=O)[C@@H](C)NC(=O)CNC1=O	3.2

Organism: Oryctolagus cuniculus
Experiment: Relative binding potency towards vasorelaxant binding site compared to AP(103-126)
In short: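 Varied unlabeled peptide concentrations; started by adding membranes; 30 min at 25 °C. Filtration with ice-cold buffer, then gamma counting. Nonspecific binding measured with 10^-6 M unlabeled reference peptide. Specific binding fitted by nonlinear least squares.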

Compound	Relative potency
CC[C@H](C)[C@@H]1NC(=O)[C@H](CCCN=C(N)N)NC(=O)[C@H](CC(=O)O)NC(=O)[C@H]([C@@H](C)CC)NC(=O)[C@H](CCCN=C(N)N)NC(=O)[C@@H](CCSCNC(C)=O)NC(=O)CNC(=O)[C@H](Cc2ccccc2)NC(=O)[C@H](NC(=O)[C@H](CO)NC(=O)[C@@H](N)CO)CSSC[C@H](C(=O)N[C@@H](CC(N)=O)C(=O)N[C@@H](CO)C(=O)N[C@@H](Cc2ccccc2)C(=O)N[C@@H](CCCN=C(N)N)C(N)=O)NC(=O)CNC(=O)[C@H](CC(C)C)NC(=O)CNC(=O)[C@H](CSCNC(C)=O)NC(=O)[C@H](CCC(N)=O)NC(=O)[C@H](C)NC(=O)CNC1=O	0.15
CC[C@H](C)[C@H]1NC(=O)[C@H](CCCN=C(N)N)NC(=O)[C@H](CC(=O)O)NC(=O)[C@@H]([C@@H](C)CC)NC(=O)[C@H](CCCN=C(N)N)NC(=O)CNC(=O)CNC(=O)[C@@H](Cc2ccccc2)NC(=O)[C@H](NC(=O)[C@H](CO)NC(=O)[C@@H](N)CO)CSSC[C@H](C(=O)N[C@@H](CC(N)=O)C(=O)N[C@@H](CO)C(=O)N[C@@H](Cc2ccccc2)C(=O)N[C@@H](CCCN=C(N)N)C(N)=O)NC(=O)CNC(=O)[C@@H](CC(C)C)NC(=O)CNC(=O)[C@@H](CO)NC(=O)[C@H](CCC(N)=O)NC(=O)[C@@H](C)NC(=O)CNC1=O	3.2

From ChEMBL document CHEMBL1124339, “Conformationally restricted analogues of atriopeptin(103-125)amide” (J Med Chem, 1989)
